Measurements from ChEMBL document CHEMBL3616416, “Imidazolidine-4-one derivatives in the search for novel chemosensitizers of Staphylococcus aureus MRSA: synthesis, biological evaluation and molecular modeling studies” (Eur J Med Chem, 2015).
Converted amounts (≈) assume the structure as drawn. The source made the active and inactive calls. No cut-off for these calls is given here.

What was measured:
Staphylococcus aureus [1] = assay: Potentiation of […] antibacterial activity against Staphylococcus aureus ATCC 25923 assessed as reduction in ampicillin and sulbactam MIC MIC incubated for 20 hrs by serial dilution broth microplate method; assay type: functional, organism-based
Staphylococcus aureus [2] = assay: Potentiation of oxacillin-induced antibacterial activity against Staphylococcus aureus ATCC 25923 assessed as reduction in oxacillin MIC at 0.0039 mM incubated for 20 hrs by serial dilution broth microplate method; assay type: functional
Staphylococcus aureus [3] = assay: Potentiation of neomycin-induced antibacterial activity against Staphylococcus aureus ATCC 25923 assessed as reduction in […] MIC incubated for 20 hrs by serial dilution broth microplate method; assay type: functional, organism-based
[4] = target: T1, Methicillin resistance mecR1 protein (Staphylococcus aureus) (UniProt P0A0B1); assay: Inhibition of MecR1 in methicillin-resistant Staphylococcus aureus HEMSA assessed as reduction in ciprofloxacin MIC at 0.0078 mM incubated for 20 hrs by serial dilution broth microplate method
T1 sequence (whole entry): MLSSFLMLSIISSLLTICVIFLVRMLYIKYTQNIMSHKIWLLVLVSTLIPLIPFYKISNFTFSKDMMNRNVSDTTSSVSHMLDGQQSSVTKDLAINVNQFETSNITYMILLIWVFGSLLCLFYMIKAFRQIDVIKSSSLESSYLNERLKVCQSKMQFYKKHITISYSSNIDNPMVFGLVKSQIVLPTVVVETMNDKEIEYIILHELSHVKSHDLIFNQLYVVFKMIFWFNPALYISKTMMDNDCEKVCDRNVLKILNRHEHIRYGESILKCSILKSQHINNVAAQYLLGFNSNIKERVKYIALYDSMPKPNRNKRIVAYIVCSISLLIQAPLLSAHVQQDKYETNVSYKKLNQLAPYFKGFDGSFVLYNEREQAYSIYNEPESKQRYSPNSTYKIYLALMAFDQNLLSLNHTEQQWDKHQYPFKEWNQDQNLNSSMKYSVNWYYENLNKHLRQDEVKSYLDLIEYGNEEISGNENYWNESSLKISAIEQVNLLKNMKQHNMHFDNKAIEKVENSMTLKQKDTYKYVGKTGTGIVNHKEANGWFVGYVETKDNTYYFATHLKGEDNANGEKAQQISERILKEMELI
Method in brief: (§1)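 Chemosensitization in MRSA HEMSA 5 measured by CLSI broth microdilution in Mueller-Hinton broth. Serial two-fold dilutions of antibiotic (oxacillin, cloxacillin, ampicillin/sulbactam 2:1, ciprofloxacin or neomycin) combined with compound at fixed concentration not exceeding ¼ of its own MIC. Inoculum OD 0.5 diluted 1:100. Read after 20 h at 37 °C. Result given as fold reduction of antibiotic MIC.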

Staphylococcus aureus [5] = assay: Resistance index, ratio of MIC for methicillin-resistant Staphylococcus aureus HEMSA to MIC for Staphylococcus aureus ATCC 25923; assay type: functional
[6] = target: T1, Methicillin resistance mecR1 protein (Staphylococcus aureus); assay: Inhibition of MecR1 in methicillin-resistant Staphylococcus aureus HEMSA assessed as reduction in neomycin MIC at 0.0078 mM incubated for 20 hrs by serial dilution broth microplate method; method in brief: as §1
Staphylococcus aureus [7] = assay: Antimicrobial activity against Staphylococcus aureus ATCC 25923 incubated for 20 hrs by serial dilution broth microplate method; assay type: functional; conditions: ATCC 25923, 20 h
Method in brief: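 Broth dilution per CLSI in Mueller-Hinton broth, serial two-fold dilutions; compounds alone against reference strain, inoculum from suspension at OD 0.5 diluted 1:100; read after 20 h at 37 °C. MIC taken as lowest concentration inhibiting growth.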

[8] = target: T1, Methicillin resistance mecR1 protein (Staphylococcus aureus); assay: Inhibition of MecR1 in methicillin-resistant Staphylococcus aureus HEMSA assessed as reduction in ampicillin and sulbactam MIC at 0.0078 mM incubated for 20 hrs by serial dilution broth microplate method; method in brief: as §1
Staphylococcus aureus [9] = assay: Potentiation of […] antibacterial activity against Staphylococcus aureus ATCC 25923 assessed as reduction in cloxacillin MIC incubated for 20 hrs by serial dilution broth microplate method; assay type: functional, organism-based
[10] = target: T1, Methicillin resistance mecR1 protein (Staphylococcus aureus); assay: Inhibition of MecR1 in methicillin-resistant Staphylococcus aureus HEMSA assessed as reduction in cloxacillin MIC at 0.0078 mM incubated for 20 hrs by serial dilution broth microplate method; method in brief: as §1
Staphylococcus aureus [11] = assay: Potentiation of ciprofloxacin -induced antibacterial activity against Staphylococcus aureus ATCC 25923 assessed as reduction in […] MIC incubated for 20 hrs by serial dilution broth microplate method; assay type: functional, organism-based
[12] = target: T1, Methicillin resistance mecR1 protein (Staphylococcus aureus); assay: Inhibition of MecR1 in methicillin-resistant Staphylococcus aureus HEMSA assessed as reduction in oxacillin A MIC at 0.0078 mM incubated for 20 hrs by serial dilution broth microplate method; method in brief: as §1
Staphylococcus aureus [13] = assay: Antimicrobial activity against methicillin-resistant Staphylococcus aureus HEMSA incubated for 20 hrs by serial dilution broth microplate method; assay type: functional
Method in brief: (§2)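 Broth microdilution MIC per CLSI in Mueller-Hinton broth against clinical isolate MRSA HEMSA 5. Bacterial suspension adjusted to OD 0.5, diluted 1:100 and added to serial two-fold dilutions of test agent. Ampicillin/sulbactam used at 2:1 ratio. Growth read after 20 h at 37 °C.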

Staphylococcus aureus [14] = assay: Potentiation of oxacillin-induced antibacterial activity against Staphylococcus aureus ATCC 25923 assessed as reduction in oxacillin MIC at 0.125 mM incubated for 20 hrs by serial dilution broth microplate method; assay type: functional
[15] = target: T1, Methicillin resistance mecR1 protein (Staphylococcus aureus); assay: Inhibition of MecR1 in methicillin-resistant Staphylococcus aureus HEMSA assessed as reduction in oxacillin A MIC at 0.125 mM incubated for 20 hrs by serial dilution broth microplate method; method in brief: as §1
[16] = target: T1, Methicillin resistance mecR1 protein (Staphylococcus aureus); assay: Inhibition of MecR1 in methicillin-resistant Staphylococcus aureus HEMSA assessed as reduction in neomycin MIC at 0.125 mM incubated for 20 hrs by serial dilution broth microplate method
[17] = target: T1, Methicillin resistance mecR1 protein (Staphylococcus aureus); assay: Inhibition of MecR1 in methicillin-resistant Staphylococcus aureus HEMSA assessed as reduction in ciprofloxacin MIC at 0.125 mM incubated for 20 hrs by serial dilution broth microplate method; method in brief: as §1
[18] = target: T1, Methicillin resistance mecR1 protein (Staphylococcus aureus); assay: Inhibition of MecR1 in methicillin-resistant Staphylococcus aureus HEMSA assessed as reduction in ampicillin and sulbactam MIC at 0.125 mM incubated for 20 hrs by serial dilution broth microplate method; method in brief: as §1
[19] = Toxicity against HEK293 cells assessed as cell viability at 0.125 mM incubated for 48 hrs by EZ4U colorimetric assay; assay type: cell-based; conditions: human, read-out: Activity
Method in brief: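 HEK-293 cells in DMEM with 10% FBS, penicillin/streptomycin, 37 °C, 5% CO2; seeded 1.5×10^4 cells/well, 24 h to 60% confluence; compound 0.01–250 µM for 48 h; EZ4U tetrazolium reagent 5 h, absorbance at 492 nm; doxorubicin positive control (0.005–100 µM); four repetitions.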

[20] = target: T1, Methicillin resistance mecR1 protein (Staphylococcus aureus); assay: Inhibition of MecR1 in methicillin-resistant Staphylococcus aureus HEMSA assessed as reduction in cloxacillin MIC at 0.125 mM incubated for 20 hrs by serial dilution broth microplate method; method in brief: as §1
Staphylococcus aureus [21] = assay: Antimicrobial activity against Staphylococcus aureus ATCC 25923 incubated for 20 hrs in presence of sulbactam by serial dilution broth microplate method; assay type: functional; conditions: ATCC 25923, 20 h
Staphylococcus aureus [22] = assay: Antimicrobial activity against methicillin-resistant Staphylococcus aureus HEMSA incubated for 20 hrs in presence of sulbactam by serial dilution broth microplate method; assay type: functional; method in brief: as §2

Row | SMILES | Activity (Staphylococcus aureus [1]) | Activity (Staphylococcus aureus [3]) | Ratio (Staphylococcus aureus [5]) | MIC (Staphylococcus aureus [7]) [µM] | Activity (Staphylococcus aureus [9]) | Activity (Staphylococcus aureus [11]) | MIC (Staphylococcus aureus [13]) [µM] | also measured
1 | O=C1NC(N2CCNCC2)=N/C1=C\c1ccc2c(c1)Cc1ccccc1-2 | inactive | inactive | 2 | 15.6 (≈ 5.37 µg/mL) | inactive | inactive | 31.3 (≈ 10.8 µg/mL) | fold change (FC) (Staphylococcus aureus [2]): 2; inhibition [4]: inactive; inhibition [6]: inactive; inhibition [8]: inactive; fold change (FC) [10]: 8; inhibition [12]: inactive
2 | O=C1NC(N2CCNCC2)=N/C1=C\c1c2ccccc2cc2ccccc12 | inactive | inactive | 1 | 500 (≈ 178 µg/mL) | inactive | inactive | 500 (≈ 178 µg/mL) | fold change (FC) (Staphylococcus aureus [14]): 2; fold change (FC) [15]: 64; inhibition [16]: inactive; inhibition [17]: inactive; inhibition [18]: inactive; viability at 48 h, 125 µM [19]: 91%; fold change (FC) [20]: 8
3 | CC1(C)S[C@@H]2[C@H](NC(=O)[C@H](N)c3ccccc3)C(=O)N2[C@H]1C(=O)O [AMPICILLIN] |  |  | 370 |  |  |  |  | MIC (Staphylococcus aureus [21]): 0.54 µM; MIC (Staphylococcus aureus [22]): 200 µM
